Measured values gathered from unrelated publications.
Each line is one published result; the experiments were not run side by side.
SLC6A2: Sodium-dependent noradrenaline transporter (SLC6A2, Homo sapiens, UniProt P23975)
MPO: Myeloperoxidase (MPO, Homo sapiens, UniProt P05164)
FGR: Tyrosine-protein kinase Fgr (FGR, Homo sapiens, UniProt P09769)

Structure (SMILES)	target	test	test system	setting	quantity	value
N#CC[C@@]12C[C@@H]1[C@@H](n1cnc3c(NCCCCCCc4ccccc4)nc(I)nc31)[C@H](O)[C@@H]2O	SLC6A2	transporter uptake, inhibitor, radiometric	HEK293	10 µM	inhibition	0%
CC(C)OCCn1c(=S)[nH]c(=O)c2[nH]ccc21	MPO	enzyme activity, inhibitor	–	0.3125 µM	remaining activity	67.4%
CCCCC[C@H](O)/C=C/[C@H]1C(=O)C[C@H](O)[C@@H]1C/C=C\CCCC(=O)O	Prostaglandin D2 receptor (PTGDR, Homo sapiens, UniProt Q13258)	G protein activation, agonist, BRET	–	–	Emax	101%
COc1ccc2oc(-c3ccc4nc(N)oc4c3)c/c(=N\c3ccccc3NC(=O)CCN)c2c1	Fibroblast growth factor receptor 1 (FGFR1, Homo sapiens, UniProt P11362, V561M)	binding	–	1 µM	remaining binding	97%
OC[C@@]12C[C@@H]1[C@@H](n1cnc3c(Nc4ccccc4)nc(I)nc31)[C@H](O)[C@@H]2O	SLC6A2	ligand displacement, radioligand	–	10 µM	inhibition	5%
CCCCC(=O)Nc1ccc(-c2ccc3ncn(CCC)c(=O)c3c2)cn1	FGR	binding, competition with immobilised ligand	–	0.5 µM	remaining binding	100%
NC/C(=C\F)COc1cccc(Cn2c(=S)[nH]c(=O)c3[nH]cnc32)c1	MPO	enzyme activity, inhibitor, fluorescence	–	0.3333 µM	inhibition	98.5%
O[C@@H]1[C@H](O)[C@@H]2C[C@@H]2[C@H]1n1cnc2c(NCCC3CC3)ncnc21	SLC6A2	transporter uptake, inhibitor, radiometric	HEK293	10 µM	inhibition	0%
COc1ccc(Cl)cc1-c1cc(=O)[nH]c(=S)n1CC(N)=O	MPO	enzyme activity, inhibitor	–	10 µM	remaining activity	2.31%
C1=C/COCc2cc(ccc2OCCN2CCCC2)Nc2nccc(n2)-c2cccc(c2)COC/1	FGR	cell-free assay	–	0.1 µM	remaining signal	96%
N#CC[C@@]12C[C@@H]1[C@@H](n1cnc3c(NCCCCCc4ccccc4)nc(I)nc31)[C@H](O)[C@@H]2O	SLC6A2	ligand displacement, radioligand	–	10 µM	inhibition	4%
Cc1cc(O)c(-c2ccc([C@@H](C)CN(C)C)cc2)c2c1[nH]c(=O)c1sccc12	STE20/SPS1-related proline-alanine-rich protein kinase (STK39, Homo sapiens, UniProt Q9UEW8)	enzyme activity, inhibitor	–	0.1 µM	inhibition	13.6%
CC(=O)N[C@@H](C)c1cc(Cl)ccc1C1CCN(C(=O)[C@@H]2CN(C(C)(C)C)C[C@H]2c2ccc(F)cc2F)CC1	Melanocortin receptor 4 (MC4R, Homo sapiens, UniProt P32245)	cAMP, agonist	–	–	Emax	104%
